Assay [1] relates to Radical scavenging activity. Put plainly: Antioxidant activity assessed as DPPH radical scavenging activity after 30 mins by spectrophotometry. In kind it is functional. (In general: The DPPH test is a chemical assay of radical scavenging.)
The subject of assay [2] is Radical scavenging activity. Put plainly: Antioxidant activity assessed as trolox equivalent of DPPH radical scavenging activity after 30 mins by spectrophotometry. The format is functional.
The nature of assay [3]: Antioxidant activity assessed as inhibition of lipid peroxidation after 60 mins by TBARS assay. In kind it is functional. The gist of the method:
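Olive oil (10.0 µg) was emulsified with Tween-40 in 0.2 M Tris-HCl, pH 7.4. The emulsion was UV-irradiated at 254 nm for 60 min, then stirred 24 h at room temperature. Thiobarbituric acid-reactive species were developed in a boiling water bath for 90 min and centrifuged, and the supernatant was read at 532 nm. Inhibition was given as % versus a blank without compound.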

The nature of assay [4]: Antioxidant activity assessed as trolox equivalent of lipid peroxidation inhibition after 60 mins by TBARS assay. In kind it is functional.
Assay [5] in a line: Antioxidant activity assessed as inhibition of Fe3+ ion-induced 2-deoxyribose oxidation after 24 hrs by TBA method. The format is functional. The method in brief:
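EDTA, FeCl3 and H2O2 (1.0 mM each) were preincubated for 1 h at 37 °C. 2-Deoxyribose (28 mM) and ascorbic acid (1.0 mM) were then added. Compounds at 5, 10 or 20 µM (150 µL per 1350 µL mixture) were incubated 24 h at 37 °C. Degradation was measured with TBA 0.5%/TCA 2.5% at 90 °C for 3 h, read at 532 nm, in triplicate.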

A short description of assay [6]: Antioxidant activity assessed as trolox equivalent of inhibition of Fe3+ ion-induced 2-deoxyribose oxidation after 24 hrs by TBA method. In kind it is functional.
The nature of assay [7]: Antioxidant activity assessed as inhibition of H2O2-induced bovine serum albumin oxidation after 10 mins by spectrophotometry. To be noted: in the assay text read “after 1 hr” for “after 10 mins”. The format is functional. The method in brief: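 BSA (10 mg/mL) was incubated 1 h at 37 °C in 20 mM phosphate, pH 7.4, with FeCl3 400 µM, H2O2 3 mM, ascorbate 400 µM and metabolite at 5, 10 or 20 µM. Carbonyls were derivatized with DNPH (20 mM in 2 N HCl) and TCA 20%, then centrifuged. The pellet was washed with EtOH/EtOAc, dissolved in 6 M guanidine-HCl, pH 6.5, and read at 370 nm. Runs were in triplicate, as % versus blank.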

Assay [8] in a line: Antioxidant activity assessed as trolox equivalent of inhibition of H2O2-induced bovine serum albumin oxidation after 1 hr by spectrophotometry.
Assay [9] is described as follows: Antioxidant activity assessed as inhibition of H2O2-induced bovine serum albumin oxidation after 1 hr by spectrophotometry.
Assay [10] in a line: Antioxidant activity assessed as hydroxyl radical scavenging activity at 20 uM. The format is functional.

Bounds are passed on as bounds.

For `COc1cc(/C=C/C(=O)OC[C@H]2O[C@@H](OCCc3ccc(O)c(O)c3)[C@H](O)[C@@H](O[C@@H]3O[C@@H](C)[C@H](O)[C@@H](O)[C@H]3O[C@@H]3OC[C@H](O)[C@@H](O)[C@H]3O)[C@@H]2O)ccc1O`, the Activity result in assay [1] was “Dose-dependent effect”; in assay [2] it was 1.9; in assay [4], 0.7; in [6] it was 0.5; in [8] it was 3.8. The IC50 – broadly, the point on the concentration scale where inhibition reaches its midpoint – turned out to be 11 µM in assay [1], 46.7 µM in [3], 37.3 µM in [5] and 18.1 µM in [7].

Consider `C[C@@H]1O[C@@H](O[C@@H]2[C@@H](O)[C@H](OCCc3ccc(O)c(O)c3)O[C@H](CO)[C@H]2OC(=O)/C=C/c2ccc(O)c(O)c2)[C@H](O)[C@H](O)[C@H]1O` [ACETOSIDE], for which the Activity result in assay [1] is “Dose-dependent effect”; in assay [2], 1.3; in assay [4], 3.3; in assay [6] it was 0.5; in [8] it was 1.2. Besides, the half-maximal inhibitory concentration (IC50) in assay [1] turned out to be 15.3 µM; in [3], 9.7 µM; in assay [5], 26.4 µM; in assay [7] it was 57.2 µM.

Regarding `CC(=O)O[C@]1(C)C[C@H](O)[C@H]2C=CO[C@H](O[C@@H]3O[C@H](CO)[C@@H](O)[C@H](O)[C@H]3O)[C@H]21`, the Activity result in assay [1] was “Dose-dependent effect”; in assay [4], 0.7; in assay [6], 0.3; in assay [8], 1.8. The concentration for half-maximal inhibition (IC50) is more than 300 µM in [1], 44.2 µM in [3], 52.2 µM in [5] and 38.9 µM in [7].

As for `COc1ccc(/C=C/C(=O)OC[C@H]2O[C@@H](O[C@H]3OC=C[C@@]4(O)[C@@H]3[C@](C)(O)C[C@@H]4O)[C@H](O)[C@@H](O)[C@@H]2O)cc1`, the Activity entry in assay [1] is “Dose-dependent effect”; in assay [4], 0.5; in assay [6] it was 1.4; in assay [8], 6.6. Besides, the IC50 in assay [1] was more than 300 µM; in assay [3], 67.3 µM; in assay [5], 13.2 µM; in [9] it was 10.4 µM.

`Cc1c(C)c2c(c(C)c1O)CCC(C)(C(=O)O)O2` (stereo unspecified) [TROLOX]: the IC50 came to 21 µM in assay [1], 31.8 µM in [3], 18 µM in assay [5] and 69.2 µM in assay [7].

Take `COc1ccc(/C=C/C(=O)OC[C@H]2O[C@@H](O[C@H]3OC=C[C@@]4(O)[C@@H]3[C@](C)(O)C[C@@H]4O)[C@H](O)[C@@H](O)[C@@H]2O)cc1OC`: the Activity result in assay [1] was “Dose-dependent effect”; in assay [4] it was 1; in assay [6], 0.7; in [8], 6.5. Also, the IC50 was more than 300 µM in [1], 33.1 µM in assay [3], 26.5 µM in assay [5] and 10.7 µM in [9].

`COc1cc(/C=C/C(=O)O[C@H]2[C@H](O[C@@H]3O[C@@H](C)[C@H](O)[C@@H](O)[C@H]3O[C@@H]3OC[C@H](O)[C@@H](O)[C@H]3O)[C@@H](O)[C@H](OCCc3ccc(O)c(O)c3)O[C@@H]2CO)ccc1O`: the Activity entry in assay [1] is “Dose-dependent effect”; in [2], 1.5; in assay [4], 1.5; in assay [6] it was 0.6; in [8], 2.1. Moreover, the IC50 in [1] came to 14 µM; in assay [3], 20.9 µM; in assay [5] it was 32 µM; in assay [7], 32.8 µM.

With `COc1ccc(/C=C/C(=O)OC[C@H]2O[C@@H](O[C@H]3OC=C[C@@]4(O)[C@@H]3[C@](C)(O)C[C@@H]4O)[C@H](O[C@@H]3O[C@H](CO)[C@@H](O)[C@H](O)[C@H]3O)[C@@H](O)[C@@H]2O)cc1`, the Activity entry was “Dose-dependent effect” in [1], 0.8 in assay [4], 1.4 in assay [6] and 5.4 in assay [8]. The IC50 in [1] was more than 300 µM; in assay [3], 39 µM; in assay [5] it was 12.9 µM; in assay [7], 12.8 µM.

With `C[C@@H]1O[C@@H](O[C@@H]2[C@@H](O)[C@H](OCCc3ccc(O)c(O)c3)O[C@H](COC(=O)/C=C/c3ccc(O)c(O)c3)[C@H]2O)[C@H](O[C@@H]2OC[C@H](O)[C@@H](O)[C@H]2O)[C@H](O)[C@H]1O`, the Activity entry in assay [1] is “Dose-dependent effect”; in assay [2], 0.5; in [4] it was 1.2; in assay [6], 0.7; in assay [8] it was 1.8. In addition, the IC50 came to 38.3 µM in assay [1], 26.3 µM in assay [3], 33.5 µM in assay [5] and 38 µM in assay [7].

For `COc1ccc(/C=C/C(=O)OC[C@H]2O[C@@H](O[C@H]3OC=C[C@H]4[C@@H]3[C@](C)(O)C[C@@H]4O)[C@H](O)[C@@H](O)[C@@H]2O)cc1OC`, in [1], the IC50 is more than 300 µM.

Take `CC(=O)O[C@]1(C)C[C@H](O)[C@@]2(O)C=CO[C@H](O[C@@H]3O[C@H](CO)[C@@H](O)[C@H](O)[C@H]3O)[C@H]21`: the Activity entry in assay [1] was “Dose-dependent effect”; in assay [4] it was 0.7; in assay [6], 0.3; in assay [8] it was 2.9. The IC50 is more than 300 µM in assay [1], 45.5 µM in assay [3], 51 µM in [5] and 23.5 µM in [7].

For `C[C@@H]1O[C@@H](O[C@@H]2[C@@H](O)[C@H](OCCc3ccc(O)c(O)c3)O[C@H](CO)[C@H]2OC(=O)/C=C/c2ccc(O)c(O)c2)[C@H](O[C@@H]2OC[C@H](O)[C@@H](O)[C@H]2O)[C@H](O)[C@H]1O`, the Activity result was “Dose-dependent effect” in assay [1]; 1.4 in assay [2]; 2 in [4]; 0.5 in [6]; 54.7% in assay [10]; 1.5 in assay [8]. The half-maximal inhibitory concentration (IC50) in assay [1] was 16.5 µM; in [3], 16.3 µM; in [5], 34.6 µM; in [7], 44.8 µM.

Source of the values: ChEMBL document CHEMBL1152540, “Antioxidant efficacy of iridoid and phenylethanoid glycosides from the medicinal plant Teucrium chamaedris in cell-free systems” (Bioorg Med Chem, 2009).
